The values below come from PMC6404985 (Cell chemical biology, 2018).

In data set [1] the test system is BAF-mediated transcriptional repression (Bmi1-luciferase reporter cell line). Put plainly: Bmi1-luciferase reporter assay in mouse ESCs. Format: cell-based. The conditions noted are these: for activity in the Bmi1 luciferase reporter assays (in words): follow up library. In outline:
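Mouse ESC Bmi1-luciferase reporter line: 10,000 cells per 384-well in ESC medium, 24 h at 37 °C/5% CO2, then compound added by 100 nL pin transfer alongside a positive control. Each concentration in triplicate; DMSO tolerated to 0.5%. After 24 h treatment, equilibrated 10 min at room temperature, SteadyGlo added for 10 min, luminescence read. EC50 derived.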

Data set [2] concerns human primary CD4+ T cells. The data set can be described thus: T cell activation markers CD25 and CD69. To be noted: 24 and 72 hours, two healthy donors. Type of data set: cell-based.
Data set [3] concerns latent HIV-1. Put plainly: Second ex vivo model of HIV-1 latency. The conditions noted are these: 24 h. Type of data set: cell-based. In outline: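 Healthy-donor CD4+ T cells were polarized for 3 days with 10 ng/ml TGF-β, 1 µg/ml α-IL-4 and αCD3/CD28 beads (1:1). Beads removed, then 4 days in 30 IU/ml rIL-2. Spin-infected 90 min at 1200 g, then kept in rIL-2 plus 5 µM saquinavir. Seven days post-infection, treated 24 h with increasing concentrations plus 30 µM raltegravir. Luciferase RLU normalized to total protein.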

Data set [4] has as its system BAF target genes p21 and c-MYC. Put plainly: Biomarker mRNA expression of BAF target genes in CD4+ T cells. Type of data set: cell-based, human. The essentials: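 Human CD4+ T cells, healthy donors: three donors isolated by Ficoll and RosetteSep negative selection, treated in duplicate with 3 µM test compound or DMSO for 16 h. HIV+ patient cells: frozen PBMCs rested overnight, CD4+ enriched twice, rested 6 h, 3 million cells treated with 10 µM compound or DMSO. TRIreagent RNA, random-primed cDNA; p21 and c-MYC mRNA vs control; Student's t test.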

The test system of data set [5] is latent HIV-1. The data set can be described thus: Ex vivo primary CD4+ T cell model of HIV-1 latency. Type of data set: cell-based. The conditions noted are these: 24 h treatment. In outline:
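Healthy-donor CD4+ T cells (buffy coat, Ficoll, RosetteSep negative selection) were spin-infected 24 h after isolation with HXB2 Env-pseudotyped pNL4.3.Luc.R-E- (1200 g, 2 h). After 18 h, cells were washed and cultured with 5 µM saquinavir. Three days later, treated 24 h with 30 µM raltegravir present. Luciferase read-out normalized to total protein, expressed as fold over untreated; Bliss score for combinations.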

Data set [6] deals with nucleosome occupancy at the HIV-1 5'-LTR. Put plainly: FAIRE assay in J-Lat 11.1. Type of data set: cell-based. To be noted: J-Lat 11.1, overnight treatment.
For data set [7], the system named is latent HIV-1. The data set can be described thus: Latency reversal in CD4+ T cells from aviremic HIV-1 infected patients. Type of data set: cell-based.
The test system of data set [8] is ARID1A. Put plainly: Biotin pulldown from ESC lysates, ARID1A. Format: binding, mouse. The conditions noted are these: 200 µM soluble compound, pulldown with CAM 2–56. In outline:
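Beads incubated 2 h with cell lysates pre-incubated with DMSO or 200 µM soluble competitor. Beads washed once, boiled in SDS loading buffer, and bound proteins detected by immunoblot.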

Data set [9] has as its system latent HIV-1. The data set can be described thus: HIV latency reversal activity of the thiophene hit. Type of data set: cell-based.
In data set [10] the test system is HepG2 cells. The data set can be described thus: Viability assay HepG2. Type of data set: cell-based, human. The conditions noted are these: 72 h. In outline:
(§1)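 2000 cells/well in 384-well plates, pre-incubated 24 h at 37 °C, 5% CO2. Compound added by pin transfer; mitoxantrone (10 µM final) as cytotoxic positive control. Incubated 72 h, equilibrated 15 min to room temperature. CellTiter-Glo diluted 1:1 with PBS (pH 7.4) added, luminescence read. Run at eight doses as a viability counter-screen.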

Data set [11] concerns latent HIV-1 provirus in J-Lat cells. The data set can be described thus: J-Lat T-cell line models of HIV-1 latency. Format: cell-based. To be noted: 48 h; higher concentrations than in primary cells.
Data set [12] has as its system BAF target genes (Bmi1, Ring1, Fgf4). To be noted: 30 µM, 18 h.
The test system of data set [13] is A549 cells. The data set can be described thus: Viability assay A549. Type of data set: cell-based, human. The conditions noted are these: 72 h. In outline: as §1
In data set [14] the test system is HEK293T cells. The data set can be described thus: Viability assay HEK293T. Format: cell-based, human. The conditions noted are these: 72 h. In outline:
as §1

Data set [15] has as its system wild type ESCs. The data set can be described thus: Viability of wild type ESCs. Type of data set: cell-based, mouse. The conditions noted are these: up to 30 µM, 72 h. In outline:
as §1

Where [16] appears, read: CD4+ T cells of three patients, 10 µM.

Entries after “also recorded” stand apart in the source; their conditions may differ.

Take `CO[C@H]1CN(C)C(=O)c2cc(NC(=O)NC(C)C)ccc2OC[C@H](C)N(Cc2ccccc2)C[C@@H]1C` [BRD-K13648511]: the “activity in the Bmi1 luciferase reporter assays (in words)” value (“activity … (in words)” below) in [1] is “low/no activity”.

As to `CO[C@H]1CN(C)C(=O)c2cc(NC(=O)OC(C)C)ccc2OC[C@H](C)N(Cc2ccc(-c3ccccn3)cc2)C[C@@H]1C` [BRD-K80443127], in data set [2], the “effect on CD25 and CD69 expression (T cell activation)” value was “no effect”. Besides, the “activation in second ex vivo model of HIV-1 latency” value in data set [3] was “activation was confirmed”. The “differential expression of c-MYC and p21” value in data set [4] (CD4+ T cells of healthy donors, 3 µM, 16 hours) was “consistent with BAF inhibition”. For the same molecule, in [4] (setting [16]), the C-MYC transcripts levels result is “significant decrease” and the p21 transcripts levels entry was “significant decrease”. The “activity … (in words)” value in data set [1] is reported as “high activity”. The “transcription of latent HIV-1 in ex vivo infected primary CD4+ T cells” value (“transcription” for short) in [5] was “slightly higher activity at low concentrations; also recorded: triggered HIV transcription”. Further, the “chromatin accessibility at the Nuc-1 position of the 5' LTR” value in data set [6] is listed as “increased chromatin accessibility”. Moreover, in [7] (all three patients), the “potentiation of prostratin activity” value is “significant potentiation”. Also, in [7] (in one patient), the “cell associated HIV mRNA after ex vivo treatment alone” value is recorded as “significant increase”. In addition, in [7] (patient 2 and 3, 10 µM with 200 nM prostratin, 24 h), the “POL copies when co-treated with prostratin” value is recorded as “significant increase”. In addition, the “cell associated HIV-1 POL after treatment alone” value in data set [7] (patient 2 and 3, 10 µM, 24 h) is “did not result in a significant increase”.

For the molecule `CO[C@H]1CN(C)C(=O)c2cc(N)ccc2OC[C@H](C)N(Cc2ccc(-c3ccccn3)cc2)C[C@@H]1C` [BRD-K25923209], the “activity … (in words)” value in [1] was “high activity”. For the same molecule, in [5], the “transcription” value was “triggered HIV transcription”. Also, in data set [8], the “ARID1A enrichment upon preincubation of lysates with soluble competitor” value was “complete reduction”.

On to `CCC(CC)Nc1c(Nc2ccc3c(c2)C(=O)N(C)C[C@H](OC)[C@@H](C)CN(Cc2ccc(-c4ccccn4)cc2)[C@@H](C)CO3)c(=O)c1=O` [BRD-K04244835], for which the “activity … (in words)” value in data set [1] is given as “low/no activity”.

With `CO[C@H]1CN(C)C(=O)c2cc(NC(=O)NC(C)C)ccc2OC[C@H](C)N(Cc2ccc(-c3cccnc3)cc2)C[C@@H]1C` [BRD-K17257309], the “activity … (in words)” value in data set [1] is “moderate activity”.

On to `C=CCNc1nc(NCc2cccc(OC)c2)c2sc(-c3ccccc3)cc2n1` [MLS003122856], for which the “HIV latency reversal activity” value in [9] was “only moderate HIV latency reversal activity”.

For `CO[C@H]1CN(C)C(=O)c2cc(NC(=O)NC(C)C)ccc2OC[C@H](C)N(Cc2ccc(-c3ccccn3)cc2)C[C@@H]1C` [BRD-K98645985], in [10], the “toxicity to HepG2 cells” value is given as “no toxicity”. The “latency reversal in J-Lat cells” value in data set [11] is given as “concentration dependent latency reversal”. Besides, in data set [12], the “fold decrease in Fgf4” value is 3.3 fold, the “fold increase in Bmi1” value was determined as 5 fold and the “fold increase in Ring1” value is reported as 2.6 fold. The “activity … (in words)” value in [1] is “high activity”. Moreover, the EC50 in data set [1] (read-out: EC50 in the luciferase assay, 24 h compound treatment, re-evaluation of hit) is about 2.37 µM. Besides, in data set [13], the “toxicity to A549 cells” value is on record as “no toxicity”. Besides, the “toxicity to HEK293T cells” value in data set [14] is “no toxicity”. The “transcription” value in data set [5] is on record as “triggered HIV transcription”. Moreover, the “toxicity to ESCs” value in data set [15] is “no toxicity”.
